A selection follows.
Apaf-1 act – human Apaf-1 activation; Apaf-1 apoptosome caspase-3 activation, DEVD-Rh110 fluorescence; stronger effect = lower value; activity change, negative = activation, % at 20 µM; 330,000 tested, 0.31% active; AID 489031;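 active = activity change at or below -40% at 20 µM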
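Schedule: 30 min preincubation, 50 min reaction, room temperature / System: biochemical Apaf-1 apoptosome reconstitution / Medium: 20 mM HEPES pH 7.5 with CHAPS, BSA / Evaluation: Caspase-3 cleavage activity downstream of Apaf-1 activation / Detection: Caspase-3-released Rh110 fluorescence, 540 nm emission, 480 nm excitation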
Rh110 act interf – counter-screen for Apaf-1 activators: fluorescence interference | shares compounds with Apaf-1 act | Rh110 fluorescence interference, quenched caspase reaction, Ex480/Em540 | fluorescence interference (activity change), % at 20 µM, hits read low | 980 tested, under 10 active | AID 504616;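 active = mean activity change at or below -40% when tested at 20 µM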
Apaf-1 act conf2 – Apaf-1 (human) activation, single-dose confirmed; shares compounds with Apaf-1 act; reconstituted apoptosome caspase-3 activity, DEVD-Rh110 fluorescence; stronger effect = lower value; activity change, negative = activation, % at 20 µM; 980 tested, 5% active; AID 504617;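 active = mean activity change at or below -40%, meaning activation of 40% or more, at 20 µM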
Large screens that a line does not name were inactive (follow-up assays come after a bar, where shown).

Cc1coc2c1C(=O)C(=O)c1c-2ccc2c1CCCC2(C)C	none
Cc1ccc(S(=O)(=O)NCc2ccc3c(c2)cc(C)n3C)cc1	none
O=C1Nc2ccc(S(=O)(=O)NCc3ccco3)c3cccc1c23	none
Oc1ccc(C=Nc2ccc3ncccc3c2)c(O)c1	none
OCCN1CCN(CCCN2c3ccccc3Sc3ccc(Cl)cc32)CC1	none
Fc1cccc(Cl)c1CNc1ccc(N2CCCC2)cc1	none
CN1CCc2cccc3c2C1Cc1ccc(O)c(O)c1-3 (stereo not given)	none
CCN(CC)c1ccc(N=C2C(=O)Nc3ccccc32)cc1	none
COc1cccc(N2CCN(C(=O)c3ccc(=O)oc3)CC2C)c1 (stereo not given)	Apaf-1 act -332 | Rh110 act interf inactive | Apaf-1 act conf2 inactive
CCN(CC)CC(=O)Nc1c(C)cccc1C	none
O=C1C(NS(=O)(=O)c2ccc(Cl)cc2)=C(N2CCCCC2)C(=O)c2ccccc21	none
CCc1cc2c(NCc3ccco3)ncnc2s1	Apaf-1 act -110 | Rh110 act interf inactive | Apaf-1 act conf2 inactive
O=C1CC(N2CCOCC2)=NN1c1ccc([N+](=O)[O-])cc1	none
COc1cc(/C=C2\C(=O)N(c3ccc(S(N)(=O)=O)cc3)N=C2C)ccc1OC(=O)c1ccco1	none
CCC(C)NC(=O)C1CCN(S(=O)(=O)c2cccc3cccnc23)CC1 (stereo not given)	Apaf-1 act -456 | Rh110 act interf inactive | Apaf-1 act conf2 inactive
CCCCCn1c(N2CCC(Cc3ccccc3)CC2)nc2c1c(=O)[nH]c(=O)n2C	none
COc1ccc(S(=O)(=O)/N=C2\C=C(Nc3ccc(O)cc3)C(=O)c3ccccc32)cc1	none
CC(C)(C)c1ccc(C(=O)NNc2cc(N3CCCCC3)nc(N3CCCCC3)n2)cc1	none
CCC(C)NCCOCCOc1ccc(Br)cc1 (stereo not given)	Apaf-1 act -47 | Rh110 act interf inactive | Apaf-1 act conf2 inactive
COc1ccc(C2=NCN(c3ccc(C)cc3)C(=S)N2)cc1	Apaf-1 act -555.3 | Rh110 act interf inactive | Apaf-1 act conf2 inactive
CCCC[n+]1ccn(C2=C([O-])c3ccccc3C(=O)/C2=N\S(=O)(=O)c2ccc(Br)cc2)c1	none
O=C(O)CC1S/C(=N/N=C/c2ccc(-c3ccccc3[N+](=O)[O-])o2)NC1=O (stereo not given)	none
O=C1C(NS(=O)(=O)c2cccs2)=C(N2CCN(c3ccccc3)CC2)C(=O)c2ccccc21	none
CCc1cc2c(SCC(=O)N3CC(=O)Nc4ccccc43)ncnc2s1	none
O=C(C1CC(=O)N(c2ccc3c(c2)OCCO3)C1)N1CCCC(C(F)(F)F)C1 (stereo not given)	Apaf-1 act -45 | Rh110 act interf inactive | Apaf-1 act conf2 inactive
O=C(Oc1ccc[nH]c1=O)c1cc([N+](=O)[O-])cc([N+](=O)[O-])c1	none
O=C(Nc1ccccc1)Nc1ccc(O)c2ccccc12	none
COc1ccc(-c2c(C#Cc3ccc(N(C)C)cc3)c3ccccc3n2C)cc1	none
CC1(C)Nc2ccc(O)cc2-c2c1ssc2=S	none
N/C(=N\OC(=O)c1ccc(Cl)cc1Cl)c1cccnc1	none
CN1CCN(S(=O)(=O)c2ccc(N3CCN(C(c4ccccc4)c4ccccc4)CC3)nc2)CC1	Apaf-1 act -78 | Rh110 act interf inactive | Apaf-1 act conf2 inactive
Cc1[nH]n(-c2ccccc2)c(=O)c1C(c1cccc([N+](=O)[O-])c1)c1c(C)[nH]n(-c2ccccc2)c1=O	none
O=C(Nc1nc(-c2ccccc2)cs1)c1ccc(N2CCOCC2)c([N+](=O)[O-])c1	Apaf-1 act -46 | Rh110 act interf inactive | Apaf-1 act conf2 inactive
O=C(CN1CCc2cc3c(cc2C1)OCCCO3)Nc1cccc([N+](=O)[O-])c1	none
COc1ccc(C(CC(=O)c2ccc(O)cc2)S(=O)(=O)c2ccc(C)cc2)cc1 (stereo not given)	Apaf-1 act -64 | Rh110 act interf inactive | Apaf-1 act conf2 inactive
Cc1ccc(NC(=O)Nc2nnc(CSCCOc3ccc(Cl)cc3)s2)cc1	Apaf-1 act -253.3 | Rh110 act interf inactive | Apaf-1 act conf2 inactive
CCN(CC)C1=CC2=CC(=C(C#N)C#N)CCC2CC1 (stereo not given)	Apaf-1 act -141.5 | Rh110 act interf active | Apaf-1 act conf2 -77.2
C#CCOCCOCCOCCNc1nc(N2CCN(C(=O)CCCCCCCCCCNC(=O)[C@H]([C@@H](C)CC)n3cc(CCCCCN)nn3)CC2)nc(N2CCN(C(=O)CCCCCCCCCCNC(=O)[C@H](CCCCN)n3cc(CCCC(=O)O)nn3)CC2)n1	none
COc1ccc(CC(=O)N(Cc2ccccc2)c2ccc(C)cc2)cc1S(=O)(=O)N1CCOCC1	none
Cc1ccc(S(=O)(=O)N2CCN(c3nc(CN4CCCC4)nc4sc(C)c(C)c34)CC2)cc1	none
Cc1cc2cc(CNC(=O)c3ccc(S(=O)(=O)N4CCCCC4)cc3)ccc2n1C	none
Cc1ccc(NC(=S)Nc2cccc3cnccc23)cc1C	none
CCCCN(C)C1=CC2=CC(=C(C#N)C#N)CCC2CC1 (stereo not given)	Apaf-1 act -76.4 | Rh110 act interf -659.2 | Apaf-1 act conf2 inactive
CC(=O)N1CCOc2ccc(S(=O)(=O)N(C)c3ccc(C)cc3)cc21	none
CCc1ccc(NC(=O)[C@H](Cc2c[nH]c3ccccc23)NC(=O)[C@@H]2Cc3ccccc3CN2)cc1	none
C#CCOCCOCCOCCNc1nc(N2CCN(C(=O)CCCCCCCCCCNC(=O)[C@H](CCCCN)n3cc(CCCC(=O)O)nn3)CC2)nc(N2CCN(C(=O)CCCCCCCCCCNC(=O)[C@H](CCCN=C(N)N)n3cc(C[C@@H](C)CC)nn3)CC2)n1	none
CCC(OCC(O)CN1CCCCC1)c1ccccc1 (stereo not given)	Apaf-1 act -516.0 | Rh110 act interf inactive | Apaf-1 act conf2 inactive
CC(=O)Nc1ccc(NC(=O)C2CC(=O)Nc3nc4ccccc4n32)cc1 (stereo not given)	Apaf-1 act -43 | Rh110 act interf inactive | Apaf-1 act conf2 inactive
CSc1nc(NC(C)(C)C)nc(Oc2ccc(=O)n(C)n2)n1	Apaf-1 act -55 | Rh110 act interf inactive | Apaf-1 act conf2 inactive
CCOc1ccccc1NC(=O)C(CC(C)C)NC(=O)C1CCCCC1 (stereo not given)	Apaf-1 act -53 | Rh110 act interf inactive | Apaf-1 act conf2 inactive
O=c1cccccc1NCc1ccccc1	none
CCN(CC(=O)NCc1cccs1)C(=O)CCCOc1ccc(C(C)(C)C)cc1	none
CN1c2ccccc2C(C)(C)C12C=Nc1c(cc(N3CCOCC3)c3ccccc13)O2 (stereo not given)	none
Cc1cnc(C(=O)NC2CC(C)(C)Cc3c2cnn3-c2ccccc2)cn1 (stereo not given)	Apaf-1 act -85.3 | Rh110 act interf inactive | Apaf-1 act conf2 inactive
CCN(CC(=O)Nc1c(F)cccc1F)C(=O)Cc1ccsc1	none
CC1=NN(c2ccc(C(=O)O)cc2)C(=O)/C1=C\c1ccc(OC(=O)c2cccs2)cc1	none
CCN1CCN(c2ccc(S(=O)(=O)N3CCOCC3)cc2NC(=O)CC(C)C)CC1	none
CC(=O)c1ccc(NC2=C(N3CCOCC3)C(=O)c3ccccc3C2=O)cc1	none
COC(=O)c1ccc(N2CC3CNC(=O)C2(C(=O)OC)N3C)cc1 (stereo not given)	none
COc1ccc(O[C@H]2C=C[C@@H](c3ccccc3)O[C@@H]2CO/N=C(\C)CCN2CCc3nc(-c4ccccc4)c(-c4ccccc4)cc3C2)cc1	none
Nc1ccc(Oc2ncccn2)cc1	none
O=C(c1ccc(S(=O)(=O)N2CCCC2)cc1)N(c1ccccc1)C1C=CS(=O)(=O)C1 (stereo not given)	Apaf-1 act -56.1 | Rh110 act interf inactive | Apaf-1 act conf2 inactive
CCOc1ccc(/C=C2\SC(=S)N(CCCC(=O)NCCCN3CCOCC3)C2=O)cc1	none
O=C(c1ccc2ncsc2c1)N1CCCC(C(F)(F)F)C1 (stereo not given)	none

High-throughput results deposited in PubChem by Sanford-Burnham Center for Chemical Genomics.
